{
  "source": "ChEMBL document CHEMBL4184197",
  "about": "(Bioorg Med Chem, 2018)",
  "key": {"[1]": {"biological_target": "Matrix metalloproteinase-9 (Homo sapiens) (UniProt P14780)", "assay": "Binding affinity to human MMP9 at 10 uM after 90 mins by fluorescence assay relative to control"}, "[2]": {"biological_target": "Adenosine receptor A1 (Homo sapiens) (UniProt P30542)", "sequence (P30542 whole entry)": "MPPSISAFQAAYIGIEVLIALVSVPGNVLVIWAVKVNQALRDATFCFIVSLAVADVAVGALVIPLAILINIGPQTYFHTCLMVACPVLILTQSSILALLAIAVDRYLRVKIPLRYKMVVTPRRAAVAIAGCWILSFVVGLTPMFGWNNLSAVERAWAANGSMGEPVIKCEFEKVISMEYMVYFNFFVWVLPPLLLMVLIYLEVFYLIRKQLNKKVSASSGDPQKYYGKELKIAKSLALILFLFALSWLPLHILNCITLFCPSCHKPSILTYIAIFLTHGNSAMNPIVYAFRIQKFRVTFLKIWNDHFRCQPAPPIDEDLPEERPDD", "assay": "Binding affinity to recombinant human A1 receptor at 10 uM after 60 mins by scintillation counting analysis relative to control"}, "Salmonella typhimurium": {"test_system": "Salmonella typhimurium", "assay": "Mutagenicity in Salmonella typhimurium TA98 in presence of rat liver S9 fraction by Ames test", "type": "toxicity, organism-based", "conditions": "salmonella enterica subsp. enterica serovar typhimurium; call rule not given here"}, "COS-7": {"test_system": "COS-7", "assay": "Cytotoxicity against African green monkey COS7 cells assessed as cell death after 2 days by MTT assay", "type": "cell-based", "conditions": "chlorocebus aethiops, cos-7, 48 h"}, "[3]": {"biological_target": "MAO-B (amine oxidase [flavin-containing] B) (Homo sapiens, UniProt P27338)", "assay": "Binding affinity to recombinant human MAO-B at 10 uM after 60 mins by luminescence analysis relative to control", "conditions": "read-out: Activity"}, "[4]": {"biological_target": "Cathepsin D (Homo sapiens) (UniProt P07339)", "assay": "Binding affinity to human cathepsin D at 10 uM after 30 mins by fluorescence assay relative to control"}, "[5]": {"biological_target": "NAD-dependent protein deacetylase sirtuin-2 (Homo sapiens) (UniProt Q8IXJ6)", "sequence (Q8IXJ6 whole entry)": "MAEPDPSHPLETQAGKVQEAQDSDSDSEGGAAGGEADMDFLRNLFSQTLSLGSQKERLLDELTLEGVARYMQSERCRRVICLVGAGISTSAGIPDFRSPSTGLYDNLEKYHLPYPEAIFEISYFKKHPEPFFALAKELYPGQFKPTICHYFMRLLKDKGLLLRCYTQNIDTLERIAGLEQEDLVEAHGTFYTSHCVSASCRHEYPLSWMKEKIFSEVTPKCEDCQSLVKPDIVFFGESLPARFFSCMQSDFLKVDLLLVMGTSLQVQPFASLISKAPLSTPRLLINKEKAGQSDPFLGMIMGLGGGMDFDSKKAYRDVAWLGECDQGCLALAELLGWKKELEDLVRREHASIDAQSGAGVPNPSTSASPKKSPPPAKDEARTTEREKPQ", "assay": "Binding affinity to surtuin-2 (unknown origin) at 10 uM by relative to control"}, "[6]": {"biological_target": "Histamine H1 receptor (Homo sapiens) (UniProt P35367)", "assay": "Binding affinity to recombinant human histamine H1 receptor at 10 uM after 60 mins by scintillation counting analysis relative to control"}, "[7]": {"biological_target": "Mu-type opioid receptor (Homo sapiens) (UniProt P35372)", "assay": "Binding affinity to recombinant human mu opioid receptor at 10 uM after 120 mins by scintillation counting analysis relative to control"}, "[8]": {"biological_target": "C-X-C chemokine receptor type 2 (Homo sapiens) (UniProt P25025)", "sequence (P25025 whole entry)": "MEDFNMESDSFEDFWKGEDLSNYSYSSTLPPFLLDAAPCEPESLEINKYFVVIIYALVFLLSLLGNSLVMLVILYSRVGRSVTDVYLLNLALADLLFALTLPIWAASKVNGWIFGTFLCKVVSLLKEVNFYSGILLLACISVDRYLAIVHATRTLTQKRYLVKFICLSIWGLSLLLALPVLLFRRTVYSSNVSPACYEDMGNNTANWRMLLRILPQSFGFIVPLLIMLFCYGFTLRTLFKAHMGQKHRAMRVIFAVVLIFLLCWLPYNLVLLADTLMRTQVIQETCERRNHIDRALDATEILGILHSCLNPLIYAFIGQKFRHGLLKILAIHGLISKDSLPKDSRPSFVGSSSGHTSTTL", "assay": "Binding affinity to recombinant human CXCR2 receptor at 10 uM after 60 mins by scintillation counting analysis relative to control"}, "L-type calcium channel": {"biological_target": "L-type calcium channel (Homo sapiens, UniProt O60840+Q01668+Q13698+Q13936)", "assay": "Binding affinity to L-type calcium channel (unknown origin) at 10 uM relative to control", "type": "protein assay", "conditions": "read-out: Activity"}, "Caspase-8 (Homo sapiens)": {"biological_target": "Caspase-8 (Homo sapiens) (UniProt Q14790)", "sequence (Q14790 217-374 limits assumed)": "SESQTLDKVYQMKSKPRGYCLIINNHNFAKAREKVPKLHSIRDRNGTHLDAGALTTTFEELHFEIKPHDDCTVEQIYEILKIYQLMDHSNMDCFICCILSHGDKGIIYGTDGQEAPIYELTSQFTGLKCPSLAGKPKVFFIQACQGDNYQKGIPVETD", "sequence (Q14790 385-479 limits assumed)": "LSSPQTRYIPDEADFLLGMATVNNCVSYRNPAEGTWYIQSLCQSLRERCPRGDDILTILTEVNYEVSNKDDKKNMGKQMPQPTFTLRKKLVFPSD", "assay": "Binding affinity to recombinant human caspase 8 at 10 uM after 45 mins by fluorescence assay relative to control"}, "[9]": {"biological_target": "Muscarinic acetylcholine receptor M4 (Homo sapiens) (UniProt P08173)", "assay": "Binding affinity to recombinant human muscarinic M4 receptor at 10 uM after 60 mins by scintillation counting analysis relative to control"}, "[10]": {"biological_target": "Neuromedin-K receptor (Homo sapiens) (UniProt P29371)", "assay": "Binding affinity to recombinant human NK3 receptor at 10 uM after 120 mins by scintillation counting analysis relative to control"}, "[11]": {"biological_target": "Sodium-dependent serotonin transporter (Homo sapiens) (UniProt P31645)", "sequence (P31645 whole entry, looked up)": "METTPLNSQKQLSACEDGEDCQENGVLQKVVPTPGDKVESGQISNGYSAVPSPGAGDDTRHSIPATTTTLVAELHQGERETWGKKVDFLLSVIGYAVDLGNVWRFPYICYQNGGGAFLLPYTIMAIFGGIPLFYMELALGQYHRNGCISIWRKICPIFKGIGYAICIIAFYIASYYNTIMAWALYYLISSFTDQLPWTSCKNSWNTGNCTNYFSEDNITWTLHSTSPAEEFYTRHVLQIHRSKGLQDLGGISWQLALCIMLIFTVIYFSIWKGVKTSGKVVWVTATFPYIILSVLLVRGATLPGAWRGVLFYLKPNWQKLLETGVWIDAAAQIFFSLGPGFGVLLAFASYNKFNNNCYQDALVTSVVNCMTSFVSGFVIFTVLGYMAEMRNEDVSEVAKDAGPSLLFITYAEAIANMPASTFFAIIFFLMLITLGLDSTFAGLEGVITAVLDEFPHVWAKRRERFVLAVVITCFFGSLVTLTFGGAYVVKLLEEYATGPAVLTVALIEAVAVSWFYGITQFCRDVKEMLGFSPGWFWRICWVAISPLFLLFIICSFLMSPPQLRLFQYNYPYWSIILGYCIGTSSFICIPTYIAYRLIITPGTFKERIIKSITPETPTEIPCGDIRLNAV", "assay": "Binding affinity to 5-HT transporter (unknown origin) at 10 uM relative to control"}, "Homo sapiens [12]": {"organism": "Homo sapiens", "assay": "Binding affinity to chloride channel (unknown origin) at 10 uM relative to control"}, "MAO-A": {"biological_target": "MAO-A (Homo sapiens, UniProt P21397)", "sequence (P21397 whole entry)": "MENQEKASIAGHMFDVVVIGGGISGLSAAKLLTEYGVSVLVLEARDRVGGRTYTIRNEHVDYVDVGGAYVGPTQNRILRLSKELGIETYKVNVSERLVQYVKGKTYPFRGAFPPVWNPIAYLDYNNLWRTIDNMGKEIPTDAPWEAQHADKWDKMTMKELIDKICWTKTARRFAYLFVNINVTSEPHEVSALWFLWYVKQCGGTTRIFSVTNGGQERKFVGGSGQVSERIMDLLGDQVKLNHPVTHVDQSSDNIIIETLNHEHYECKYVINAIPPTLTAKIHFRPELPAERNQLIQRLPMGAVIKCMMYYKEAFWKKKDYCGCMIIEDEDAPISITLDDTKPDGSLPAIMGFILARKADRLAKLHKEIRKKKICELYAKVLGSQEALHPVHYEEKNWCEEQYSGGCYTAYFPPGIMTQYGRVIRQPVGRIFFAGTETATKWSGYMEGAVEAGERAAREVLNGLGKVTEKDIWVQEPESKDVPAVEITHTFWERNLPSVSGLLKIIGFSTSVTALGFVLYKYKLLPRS", "assay": "Binding affinity to human MAO-A at 10 uM after 20 mins by spectrophotometric analysis relative to control", "conditions": "read-out: Activity"}, "[13]": {"biological_target": "Sodium-dependent noradrenaline transporter (Homo sapiens) (UniProt P23975)", "assay": "Binding affinity to norepinephrine transporter (unknown origin) at 10 uM relative to control"}, "[14]": {"test_system": "Voltage-gated potassium channel", "assay": "Binding affinity to voltage-gated potassium channel (unknown origin) at 10 uM relative to control", "type": "protein assay", "conditions": "human"}, "[15]": {"biological_target": "Galanin receptor type 2 (Homo sapiens) (UniProt O43603)", "sequence (O43603 whole entry)": "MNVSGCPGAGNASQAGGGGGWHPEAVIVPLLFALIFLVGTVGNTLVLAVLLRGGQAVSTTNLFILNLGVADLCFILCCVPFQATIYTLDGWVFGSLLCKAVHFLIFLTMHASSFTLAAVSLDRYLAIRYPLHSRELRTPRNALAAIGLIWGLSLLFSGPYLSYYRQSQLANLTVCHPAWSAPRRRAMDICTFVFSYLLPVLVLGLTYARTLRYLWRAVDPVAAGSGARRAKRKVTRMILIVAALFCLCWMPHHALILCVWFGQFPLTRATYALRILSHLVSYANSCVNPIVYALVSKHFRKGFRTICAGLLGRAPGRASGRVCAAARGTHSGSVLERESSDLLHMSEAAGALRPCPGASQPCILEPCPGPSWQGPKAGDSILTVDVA", "assay": "Binding affinity to recombinant human GAL2 receptor at 10 uM after 120 mins by scintillation counting analysis relative to control"}, "[16]": {"biological_target": "Polyunsaturated fatty acid 5-lipoxygenase (Homo sapiens) (UniProt P09917)", "sequence (P09917 whole entry)": "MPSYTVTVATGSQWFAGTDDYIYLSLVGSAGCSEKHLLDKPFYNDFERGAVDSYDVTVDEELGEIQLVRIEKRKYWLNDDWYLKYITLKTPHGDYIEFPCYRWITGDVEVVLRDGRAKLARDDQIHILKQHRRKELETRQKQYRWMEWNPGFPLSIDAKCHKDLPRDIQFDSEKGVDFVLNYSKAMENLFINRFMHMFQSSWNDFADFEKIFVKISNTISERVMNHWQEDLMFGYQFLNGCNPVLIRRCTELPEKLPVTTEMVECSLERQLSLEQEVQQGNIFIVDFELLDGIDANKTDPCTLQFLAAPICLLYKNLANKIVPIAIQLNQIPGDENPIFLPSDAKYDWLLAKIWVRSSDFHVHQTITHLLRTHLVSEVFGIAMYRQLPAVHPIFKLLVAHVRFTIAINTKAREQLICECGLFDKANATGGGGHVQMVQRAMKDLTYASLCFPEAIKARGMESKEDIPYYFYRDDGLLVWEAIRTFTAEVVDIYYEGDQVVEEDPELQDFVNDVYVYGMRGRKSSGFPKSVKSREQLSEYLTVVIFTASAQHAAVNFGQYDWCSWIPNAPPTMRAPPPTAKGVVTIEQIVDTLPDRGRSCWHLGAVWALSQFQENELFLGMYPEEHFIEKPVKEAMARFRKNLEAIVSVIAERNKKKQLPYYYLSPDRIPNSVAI", "assay": "Binding affinity to recombinant human 5-LOX at 10 uM after 90 mins by fluorescence assay relative to control"}, "[17]": {"biological_target": "Platelet-derived growth factor receptor (Mus musculus) (UniProt P05622+P26618)", "assay": "Binding affinity to mouse PDGFR at 10 uM after 180 mins by scintillation counting analysis relative to control", "type": "protein-complex assay"}, "[18]": {"biological_target": "Endothelin-1 receptor (Homo sapiens) (UniProt P25101)", "assay": "Binding affinity to recombinant human ETA receptor at 10 uM after 120 mins by scintillation counting analysis relative to control"}, "Bos taurus": {"organism": "Bos taurus", "assay": "Binding affinity to bovine PDE6 at 10 uM after 60 mins by scintillation counting analysis relative to control"}, "Homo sapiens [19]": {"organism": "Homo sapiens", "assay": "Binding affinity to delta-2-opioid receptor (unknown origin) at 10 uM relative to control"}, "[20]": {"biological_target": "5-hydroxytryptamine receptor 2A (Homo sapiens) (UniProt P28223)", "sequence (P28223 whole entry)": "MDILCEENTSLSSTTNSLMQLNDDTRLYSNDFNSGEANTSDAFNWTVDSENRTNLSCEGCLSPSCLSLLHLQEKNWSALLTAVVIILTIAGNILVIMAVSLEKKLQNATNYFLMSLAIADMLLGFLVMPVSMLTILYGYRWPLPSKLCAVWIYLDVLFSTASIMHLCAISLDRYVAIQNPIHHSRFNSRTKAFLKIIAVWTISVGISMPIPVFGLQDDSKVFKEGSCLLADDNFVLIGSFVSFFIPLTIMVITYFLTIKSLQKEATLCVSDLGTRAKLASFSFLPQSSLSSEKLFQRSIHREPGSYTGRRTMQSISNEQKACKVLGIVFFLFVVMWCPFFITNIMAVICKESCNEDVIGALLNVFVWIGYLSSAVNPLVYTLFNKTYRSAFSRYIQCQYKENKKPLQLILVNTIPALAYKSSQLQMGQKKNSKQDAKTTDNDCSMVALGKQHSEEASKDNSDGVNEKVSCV", "assay": "Binding affinity to recombinant human 5-HT2A receptor at 10 uM after 60 mins by scintillation counting analysis relative to control"}, "[21]": {"biological_target": "5-hydroxytryptamine receptor 1A (Homo sapiens) (UniProt P08908)", "assay": "Binding affinity to recombinant human 5-HT1A receptor at 10 uM after 60 mins by scintillation counting analysis relative to control"}, "[22]": {"biological_target": "Pituitary adenylate cyclase-activating polypeptide type I receptor (Homo sapiens) (UniProt P41586)", "assay": "Binding affinity to recombinant human PACAP receptor at 10 uM after 120 mins by scintillation counting analysis relative to control"}, "Homo sapiens [23]": {"organism": "Homo sapiens", "assay": "Binding affinity to P2Y receptor (unknown origin) at 10 uM relative to control"}, "[24]": {"biological_target": "Prostaglandin E2 receptor EP4 subtype (Homo sapiens) (UniProt P35408)", "assay": "Binding affinity to recombinant human EP4 receptor at 10 uM after 120 mins by scintillation counting analysis relative to control"}, "[25]": {"biological_target": "Galanin receptor type 1 (Homo sapiens) (UniProt P47211)", "assay": "Binding affinity to recombinant human GAL1 receptor at 10 uM after 120 mins by scintillation counting analysis relative to control"}, "[26]": {"biological_target": "Glucocorticoid receptor (Homo sapiens) (UniProt P04150)", "sequence (P04150 whole entry)": "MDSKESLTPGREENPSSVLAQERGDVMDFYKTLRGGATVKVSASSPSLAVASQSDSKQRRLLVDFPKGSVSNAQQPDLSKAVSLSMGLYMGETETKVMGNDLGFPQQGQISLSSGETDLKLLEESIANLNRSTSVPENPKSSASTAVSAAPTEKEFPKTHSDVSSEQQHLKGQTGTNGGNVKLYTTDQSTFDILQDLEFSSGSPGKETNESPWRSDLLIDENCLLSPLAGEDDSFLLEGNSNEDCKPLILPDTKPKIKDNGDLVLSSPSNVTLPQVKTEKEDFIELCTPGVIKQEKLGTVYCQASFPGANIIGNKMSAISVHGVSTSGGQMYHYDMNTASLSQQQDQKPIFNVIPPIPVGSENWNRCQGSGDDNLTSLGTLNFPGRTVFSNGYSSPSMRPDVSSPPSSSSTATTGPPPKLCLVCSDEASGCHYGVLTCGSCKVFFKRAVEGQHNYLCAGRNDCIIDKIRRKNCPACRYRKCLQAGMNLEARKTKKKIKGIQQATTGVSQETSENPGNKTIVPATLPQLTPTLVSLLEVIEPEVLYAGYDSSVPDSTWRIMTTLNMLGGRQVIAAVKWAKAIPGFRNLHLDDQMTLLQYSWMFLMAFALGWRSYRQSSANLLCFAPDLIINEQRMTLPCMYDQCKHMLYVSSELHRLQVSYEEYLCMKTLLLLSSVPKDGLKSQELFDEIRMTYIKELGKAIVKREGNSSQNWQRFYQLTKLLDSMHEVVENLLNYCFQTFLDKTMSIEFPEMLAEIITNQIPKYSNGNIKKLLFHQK", "assay": "Binding affinity to human GR at 10 uM after 360 mins by scintillation counting analysis relative to control"}, "[27]": {"biological_target": "5-hydroxytryptamine receptor 3A (Homo sapiens) (UniProt P46098)", "assay": "Binding affinity to recombinant human 5-HT3 receptor at 10 uM after 120 mins by scintillation counting analysis relative to control"}, "Homo sapiens [28]": {"organism": "Homo sapiens", "assay": "Binding affinity to bombesin receptor (unknown origin) at 10 uM relative to control"}, "[29]": {"biological_target": "Muscarinic acetylcholine receptor M2 (Homo sapiens) (UniProt P08172)", "assay": "Binding affinity to muscarinic M2 receptor (unknown origin)"}, "[30]": {"biological_target": "Voltage-gated inwardly rectifying potassium channel KCNH2 (Homo sapiens, UniProt Q12809)", "assay": "Displacement of [3H]-astemizole from human ERG up to 10 uM", "in_short": "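hERG channel binding assay run by a contract lab; compound tested up to 10 μM.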"}, "[31]": {"biological_target": "5-hydroxytryptamine receptor 5A (Homo sapiens) (UniProt P47898)", "assay": "Binding affinity to recombinant human 5-HT5A receptor at 10 uM after 120 mins by scintillation counting analysis relative to control"}},
  "data": [
    {"molecule": "CCOc1c(Cl)cc(C(=O)Nc2ccc(C(=O)O)c(C)c2)cc1OC(C)C", "values": [
      {"measurement": "Activity", "setting": "[1]", "value": "< 25", "unit": "%"},
      {"measurement": "Activity", "setting": "[2]", "value": "< 25", "unit": "%"},
      {"measurement": "Activity", "setting": "Salmonella typhimurium", "value": "Non-Toxic"},
      {"measurement": "Activity", "setting": "COS-7", "value": "Non-Toxic"},
      {"measurement": "activity at 1 h, 10 µM", "setting": "[3]", "value": "≤ 25", "unit": "%"},
      {"measurement": "Activity", "setting": "[4]", "value": "< 25", "unit": "%"},
      {"measurement": "Activity", "setting": "[5]", "value": "< 25", "unit": "%"},
      {"measurement": "Activity", "setting": "[6]", "value": "< 25", "unit": "%"},
      {"measurement": "Activity", "setting": "[7]", "value": "< 25", "unit": "%"},
      {"measurement": "Activity", "setting": "[8]", "value": "< 25", "unit": "%"},
      {"measurement": "activity at 10 µM", "setting": "L-type calcium channel", "value": "≤ 25", "unit": "%"},
      {"measurement": "Activity", "setting": "Caspase-8 (Homo sapiens)", "value": "< 25", "unit": "%"},
      {"measurement": "Activity", "setting": "[9]", "value": "< 25", "unit": "%"},
      {"measurement": "Activity", "setting": "[10]", "value": "< 25", "unit": "%"},
      {"measurement": "Activity", "setting": "[11]", "value": "< 25", "unit": "%"},
      {"measurement": "Activity", "setting": "Homo sapiens [12]", "value": "< 25", "unit": "%"},
      {"measurement": "activity at 20 min, 10 µM", "setting": "MAO-A", "value": "≤ 25", "unit": "%"},
      {"measurement": "Activity", "setting": "[13]", "value": "< 25", "unit": "%"},
      {"measurement": "Activity", "setting": "[14]", "value": "<= 25%"},
      {"measurement": "Activity", "setting": "[15]", "value": "< 25", "unit": "%"},
      {"measurement": "Activity", "setting": "[16]", "value": "< 25", "unit": "%"},
      {"measurement": "Activity", "setting": "[17]", "value": "< 25", "unit": "%"},
      {"measurement": "Activity", "setting": "[18]", "value": "< 25", "unit": "%"},
      {"measurement": "Activity", "setting": "Bos taurus", "value": "< 25", "unit": "%"},
      {"measurement": "Activity", "setting": "Homo sapiens [19]", "value": "< 25", "unit": "%"},
      {"measurement": "Activity", "setting": "[20]", "value": "< 25", "unit": "%"},
      {"measurement": "Activity", "setting": "[21]", "value": "< 25", "unit": "%"},
      {"measurement": "Activity", "setting": "[22]", "value": "< 25", "unit": "%"},
      {"measurement": "Activity", "setting": "Homo sapiens [23]", "value": "< 25", "unit": "%"},
      {"measurement": "Activity", "setting": "[24]", "value": "< 25", "unit": "%"},
      {"measurement": "Activity", "setting": "[25]", "value": "< 25", "unit": "%"},
      {"measurement": "Activity", "setting": "[26]", "value": "< 25", "unit": "%"},
      {"measurement": "Activity", "setting": "[27]", "value": "< 25", "unit": "%"},
      {"measurement": "Activity", "setting": "Homo sapiens [28]", "value": "< 25", "unit": "%"},
      {"measurement": "Activity", "setting": "[29]", "value": "< 25", "unit": "%"},
      {"measurement": "Activity", "setting": "[30]", "value": "Not Active"},
      {"measurement": "Activity", "setting": "[31]", "value": "< 25", "unit": "%"}
    ]}
  ]
}
